Compound activity from PubChem BioAssay.
Hits are enriched below; roughly 2.2% of the tested compounds scored in any of these assays.
C8 TRAIL sens: viability loss with TRAIL in NB7+C8 cells, primary screen, TRAIL sensitizer project, cell-based, ATPlite luminescence | inhibition (viability loss, TRAIL sensitization), % at 10 µM | hit rate 1% among 360,000;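 active means compounds causing at least 50% loss of cell viability in the single-dose screen, relative to plate controls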
NF-kB neuron act: activators of NF-kB expression in neurons, primary screen, cell-based, HTS; fold change at 12.5 µM; hit rate 1.6% among 190,000; human neuronal cells, NF-kB reporter expression; hits give high values; in the data active means fold change above about 3.3
FLuc inh counter: firefly luciferase enzyme inhibitors, primary screen, artefact control for luciferase-based inhibitor screens, biochemical, luminescence, ATPLite. 10 min. inhibition, % at 10 µM. hit rate 1.5% among 200,000. AID 1006, 2008;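 active means inhibition above about 50% when tested at 10 µM, limit read from the data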
Target sequence (P08659 whole entry, looked up): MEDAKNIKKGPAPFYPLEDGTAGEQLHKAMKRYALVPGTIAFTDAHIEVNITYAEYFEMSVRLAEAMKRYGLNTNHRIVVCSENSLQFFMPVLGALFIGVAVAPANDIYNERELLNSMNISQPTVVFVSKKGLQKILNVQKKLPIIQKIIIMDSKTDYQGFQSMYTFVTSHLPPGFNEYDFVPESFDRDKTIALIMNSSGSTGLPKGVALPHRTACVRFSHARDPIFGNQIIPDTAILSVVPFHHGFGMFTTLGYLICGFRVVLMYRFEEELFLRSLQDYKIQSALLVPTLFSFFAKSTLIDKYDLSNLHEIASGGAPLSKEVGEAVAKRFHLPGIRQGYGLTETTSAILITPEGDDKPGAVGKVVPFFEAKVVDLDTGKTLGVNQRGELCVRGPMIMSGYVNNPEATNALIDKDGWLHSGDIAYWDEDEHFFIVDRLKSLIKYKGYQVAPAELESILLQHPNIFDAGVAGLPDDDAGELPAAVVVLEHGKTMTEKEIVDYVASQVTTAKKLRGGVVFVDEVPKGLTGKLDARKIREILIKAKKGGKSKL
APP 5'UTR act: activators of APP 5'UTR luciferase reporter, primary screen, SH-SY5Y cells | SH-SY5Y APP 5'UTR luciferase reporter, luminescence; zero percent = DMSO vehicle wells | activation, % at 2 µM | hit rate 1% among 190,000;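 active means activation above a set limit, based on mean plus 3 SD of controls, cut at about 140% in these data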
FLuc stim CS: FLuc activators, initial screening, artefact control for FLuc-dependent activation tests, biochemical, ATPlite luminescence. Luciferin 4-monooxygenase (Photinus pyralis), P08659. ATPlite luciferase biochemical, 10 min; 0 = ATP-free wells, 1 = DMSO control. activation factor at 10 µM. 200,000 tested, under 10 active. AID 1027, 2008;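 active means luciferase activation factor, scaled between plate controls, of at least 2 with compound at 10 µM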
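Material: Luciferase/luciferin reagent mix; Doses: test compounds dosed from 2 mM stocks in 100% DMSO; Schedule: 10 min incubation after luciferase reagent addition, room temperature; Measured by: luminescence from luciferase reaction; Read-out: luminescence gain marking luciferase activators.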
PPC-1+TRAIL kill: compounds killing PPC-1 cancer cells with TRAIL present, primary screen, TRAIL potentiator project, ATPLite luminescence, uHTS | PPC-1 cells + TRAIL, ATPLite viability luminescence | cell killing (% activity), % at 4 µM or 5 µM | hit rate 0.41% among 220,000 | AID 1443, 2008;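 active means cell killing above 50% in the first pass at 4 µM, then a duplicate retest at 5 µM averaging 50% or more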;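 further: plate controls were cells with TRAIL plus DMSO for no effect and medium-only wells lacking cells for full effect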
Starred values were filed as active, the others as inactive; nt = no result given.

SMILES	C8 TRAIL sens	NF-kB neuron act	FLuc inh counter	APP 5'UTR act	FLuc stim CS	PPC-1+TRAIL kill
CC(C)(C)NS(=O)(=O)c1ccc(OCC(=O)NCC2CCCO2)cc1 (stereo unspecified)	-14	nt	nt	nt	nt	nt
N#CCNC1CC(=O)N(c2ccccc2)C1=O (stereo unspecified)	6	nt	nt	nt	nt	nt
CCS(=O)(=O)Nc1cccc(-c2nc3cccnc3s2)c1	-19	nt	nt	nt	nt	-6
CC[n+]1c(/C=C/N(C)c2ccccc2)n(-c2ccccc2)c2ccc(-c3nc4ccccc4s3)cc21	91*	nt	nt	nt	nt	nt
Cc1ccc(Cl)cc1N1CCN(C(=O)c2noc(C(C)C)c2[N+](=O)[O-])CC1	95*	nt	nt	nt	nt	nt
O=C(/C=C/Sc1ccccc1)c1ccc(Cl)cc1	17	6.2*	61*	-5	0.4	23
CC(C)(C)c1ccc(/C=C2\SC(=O)N(CCNC(=O)c3cccc(S(=O)(=O)N4CCOCC4)c3)C2=O)cc1	58*	0.72	69*	135*	0.3	15
CN(C)c1ccc(C(O)Cc2nc3ccccc3n2C)cc1 (stereo unspecified)	17	nt	nt	nt	nt	nt
O=C(COc1ncnc2cc(Cl)ccc12)c1ccc2c(c1)OCCO2	-6	nt	nt	nt	nt	7
CC1(C)CC(=O)C=C(c2ccc(-c3ccc4[nH]ccc4c3)cc2)C1=O	70*	nt	nt	nt	nt	nt
O=C(Nc1cccc(O)c1)c1noc2c1CCc1ccccc1-2	71*	6.1*	87*	195*	0.1	7
COc1ccc(/C=C2\SC(=O)N(CCNC(=O)C3CSC4(C)CCC(=O)N34)C2=O)cc1 (stereo unspecified)	16	nt	nt	nt	nt	nt
Cc1ccc2c(c1)/C(=N/OS(=O)(=O)c1ccccc1)CCS2	-17	nt	nt	-1	nt	nt
CN(C)c1ccc(/C=C/c2ccc3c4ccccc4ccc3[n+]2-c2ccccc2)cc1	63*	0.36	65*	-83	0.3	68*
CCC(=O)Nc1cccc(-c2ccc(N3CCCCC3)nn2)c1	83*	nt	nt	nt	nt	nt
O/N=C1\CC/C(=N\O)c2nn(-c3ccccc3Cl)nc21	-6	1.1	-8	5	1.1	12
CC1(C(=O)NS(=O)(=O)c2ccc(C#N)cc2)CCN1C(=O)CC1CCCCC1 (stereo unspecified)	-4	nt	nt	nt	nt	nt
Cc1ccc(N2CCN(S(=O)(=O)c3nnc(NC(=O)c4ccccc4)s3)CC2)cc1	0	nt	nt	nt	nt	nt
COc1ccc(OCc2cc(C(=O)NC(C)Cn3cncn3)no2)c(Cl)c1 (stereo unspecified)	7	nt	nt	nt	nt	nt
Cc1ccc(S(=O)(=O)N2CC(O)C2)cc1	-5	nt	nt	nt	nt	nt
COc1ccc(Nc2nc(N)nc(CCl)n2)cc1	92*	nt	nt	nt	nt	30
CC(C(=O)O)c1ccc(N2Cc3ccccc3C2=O)cc1 (stereo unspecified)	37	6.2*	62*	74	0.4	23
COc1ccccc1NCC(=O)N/N=C/c1c(O)ccc2ccccc12	12	nt	nt	nt	nt	nt
O=C(COC(=O)C(O)c1ccccc1)c1ccc2c(c1)OCCO2 (stereo unspecified)	-3	1.1	84*	5	0.2	6
c1ccc(CNc2nc(NCC3CC3)nc3cc(-c4ccccc4)sc23)cc1	55*	nt	nt	nt	nt	nt
COc1ccccc1C(=O)O/N=C1/CCCc2c1ccc(OC)c2[N+](=O)[O-]	-1	1.1	-6	6	1.1	9
Cc1ccc(/C=N/c2sc3c(c2C#N)CCCCC3)o1	-1	0.95	92*	19	0.1	-19
O=C(CC(c1ccccc1)c1ccccc1)Nc1ccc(C(=O)O)cc1	5	nt	nt	nt	nt	nt
